ChEMBL document CHEMBL3758120, “Synthesis and Mechanism Studies of 1,3-Benzoazolyl Substituted Pyrrolo[2,3-b]pyrazine Derivatives as Nonintercalative Topoisomerase II Catalytic Inhibitors” (J Med Chem, 2016)
Calls of active or inactive are those of the source. No cut-off for these calls is given here.

Assays:
[1] = molecular target: T1, DNA topoisomerase 2-alpha (Homo sapiens, UniProt P11388); assay: Inhibition of purified human topoisomerase 2-mediated relaxation of supercoiled pBR322 DNA at 20 uM incubated for 30 mins by agarose gel electrophoresis
Method in brief: (§1)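 Reactions contained 0.2 μg supercoiled pBR322 in 50 mM Tris-HCl pH 8.0, 150 mM NaCl, 10 mM MgCl2, 0.5 mM DTT, 30 μg/ml BSA, normally 2 mM ATP (1, 2 or 4 mM in ATP-competition runs). Started with 1 U human Topo II, 30 min at 37 °C, stopped with sarcosyl buffer, run on 1% agarose 1.5 h at 75 V, gel-stained and imaged under UV.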

[2] = test system: HL-60; assay: Induction of apoptosis in human HL60 cells assessed as dead cells at 0.5 uM after 24 hrs by annexin V-FITC/propidium iodide staining-based flow cytometric analysis (reference value: 0.12%); type: functional
[3] = test system: HeLa; assay: Antiproliferative activity against human HeLa cells after 48 hrs by MTT assay; type: functional, cell-based
Method in brief: (§2)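 Cells seeded at 5000 per well and left overnight, then exposed to increasing concentrations (0-50 μM) for 48 h. […] HL-60/MX2 is a mitoxantrone-selected HL-60 derivative with reduced Topo IIα/β.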

[4] = test system: HL-60; assay: Induction of apoptosis in human HL60 cells assessed as early apoptotic cells at 0.5 uM after 12 hrs by annexin V-FITC/propidium iodide staining-based flow cytometric analysis (reference value: 0.38 to 0.55%); type: functional
Method in brief: (§3)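 HL-60 cells at 5.0 × 10^5 cells/ml treated for 12 h (0.5–2 μM) or 24 h (0.25–1 μM), washed twice in cold PBS, resuspended in binding buffer, stained with annexin V-FITC and propidium iodide for 15 min in the dark, analysed by flow cytometry within 1 h; quadrants define live, early and late apoptotic cells. Three repeats.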

[5] = test system: HL-60; assay: Induction of apoptosis in human HL60 cells assessed as viable cells at 1 uM after 24 hrs by annexin V-FITC/propidium iodide staining-based flow cytometric analysis (reference value: 97.75%); type: functional; details: HL-60, 24 h, read-out: Activity; method in brief: as §3
[6] = test system: HL-60; assay: Induction of apoptosis in human HL60 cells assessed as viable cells at 0.5 uM after 12 hrs by annexin V-FITC/propidium iodide staining-based flow cytometric analysis (reference value: 99.12 to 99.33%); type: functional; details: HL-60, 12 h, read-out: Activity; method in brief: as §3
[7] = test system: HL-60; assay: Induction of apoptosis in human HL60 cells assessed as viable cells at 0.5 uM after 24 hrs by annexin V-FITC/propidium iodide staining-based flow cytometric analysis (reference value: 97.75%); type: functional; details: HL-60, 24 h, read-out: Activity; method in brief: as §3
[8] = test system: HL-60; assay: Induction of apoptosis in human HL60 cells assessed as dead cells at 0.5 uM after 12 hrs by annexin V-FITC/propidium iodide staining-based flow cytometric analysis (reference value: 0.12 to 0.15%); type: functional
[9] = test system: HL-60; assay: Induction of apoptosis in human HL60 cells assessed as dead cells at 0.25 uM after 24 hrs by annexin V-FITC/propidium iodide staining-based flow cytometric analysis (reference value: 0.12%); type: functional
[10] = test system: HL-60; assay: Induction of apoptosis in human HL60 cells assessed as dead cells at 1 uM after 24 hrs by annexin V-FITC/propidium iodide staining-based flow cytometric analysis (reference value: 0.12%); type: functional
[11] = test system: HL-60; assay: Induction of apoptosis in human HL60 cells assessed as late apoptotic cells at 1 uM after 12 hrs by annexin V-FITC/propidium iodide staining-based flow cytometric analysis (reference value: 0.17 to 0.18%); type: functional; method in brief: as §3
[12] = molecular target: T1, DNA topoisomerase 2-alpha; assay: Inhibition of purified human topoisomerase 2 using supercoiled pBR322 DNA as substrate assessed as linear DNA formation at 20 uM incubated for 6 mins by agarose gel electrophoresis
Method in brief: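 Human Topo II (6 units) with 0.1 μg supercoiled pBR322 in 50 mM Tris-HCl pH 8.0, 150 mM NaCl, 10 mM MgCl2, 2 mM ATP, 0.5 mM DTT, 30 μg/ml BSA; compounds at 20 μM, etoposide 100 μM. After 6 min at 37 °C, complexes trapped with SDS then EDTA, proteinase K 30 min at 45 °C, heated 72 °C 2 min, run on 1% agarose; linear DNA scored. Antagonism tested by compound pretreatment before etoposide.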

[13] = test system: HL-60; assay: Induction of apoptosis in human HL60 cells assessed as viable cells at 2 uM after 12 hrs by annexin V-FITC/propidium iodide staining-based flow cytometric analysis (reference value: 99.12 to 99.33%); type: functional; details: HL-60, 12 h, read-out: Activity; method in brief: as §3
[14] = test system: HEK293; assay: Cytotoxicity against HEK293 cells after 48 hrs by MTT assay; type: cell-based; details: Homo sapiens, HEK293, 48 h
[15] = test system: HL-60; assay: Induction of apoptosis in human HL60 cells assessed as late apoptotic cells at 0.5 uM after 24 hrs by annexin V-FITC/propidium iodide staining-based flow cytometric analysis (reference value: 1.64%); type: functional; method in brief: as §3
[16] = Antiproliferative activity against human HL60 cells after 48 hrs by MTT assay; type: functional, cell-based; details: HL-60, 48 h; method in brief: as §2
[17] = test system: HL-60; assay: Induction of apoptosis in human HL60 cells assessed as late apoptotic cells at 1 uM after 24 hrs by annexin V-FITC/propidium iodide staining-based flow cytometric analysis (reference value: 1.64%); type: functional; method in brief: as §3
[18] = test system: HL-60; assay: Induction of apoptosis in human HL60 cells assessed as early apoptotic cells at 1 uM after 12 hrs by annexin V-FITC/propidium iodide staining-based flow cytometric analysis (reference value: 0.38 to 0.55%); type: functional; method in brief: as §3
[19] = test system: HL-60; assay: Induction of apoptosis in human HL60 cells assessed as viable cells at 1 uM after 12 hrs by annexin V-FITC/propidium iodide staining-based flow cytometric analysis (reference value: 99.12 to 99.33%); type: functional; details: HL-60, 12 h, read-out: Activity; method in brief: as §3
[20] = test system: Raji; assay: Antiproliferative activity against human Raji cells after 48 hrs by MTT assay; type: functional, cell-based; method in brief: as §2
[21] = test system: K562; assay: Antiproliferative activity against human K562 cells after 48 hrs by MTT assay; type: functional, cell-based; details: K562, 48 h; method in brief: as §2
[22] = molecular target: T1, DNA topoisomerase 2-alpha; details: HL-60, 5 uM
[23] = molecular target: T1, DNA topoisomerase 2-alpha; assay: Inhibition of purified human topoisomerase 2-mediated relaxation of supercoiled pBR322 DNA at 50 uM incubated for 30 mins in presence of 1 mM ATP by agarose gel electrophoresis; method in brief: as §1
[24] = molecular target: T1, DNA topoisomerase 2-alpha; assay: Inhibition of purified human topoisomerase 2-mediated relaxation of supercoiled pBR322 DNA at 50 uM incubated for 30 mins in presence of 4 mM ATP by agarose gel electrophoresis; method in brief: as §1
[25] = molecular target: T1, DNA topoisomerase 2-alpha; details: HL-60, 5 uM; remark: listed apart in the source
[26] = test system: Calf thymus DNA; assay: Binding affinity to calf thymus DNA by UV-visible spectrophotometric analysis; type: nucleic-acid assay; details: Bos taurus
Method in brief: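 Compound fixed at 5 μM in DPBS pH 7.4 with 1% DMSO, titrated with CT-DNA (0–25 μM; concentration from A260, ε 13 200 M(bp)⁻¹cm⁻¹; A260/280 1.8–1.9). After 20 min equilibration at room temperature, absorption spectra recorded over 300–500 nm.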

T1 sequence (P11388 whole entry): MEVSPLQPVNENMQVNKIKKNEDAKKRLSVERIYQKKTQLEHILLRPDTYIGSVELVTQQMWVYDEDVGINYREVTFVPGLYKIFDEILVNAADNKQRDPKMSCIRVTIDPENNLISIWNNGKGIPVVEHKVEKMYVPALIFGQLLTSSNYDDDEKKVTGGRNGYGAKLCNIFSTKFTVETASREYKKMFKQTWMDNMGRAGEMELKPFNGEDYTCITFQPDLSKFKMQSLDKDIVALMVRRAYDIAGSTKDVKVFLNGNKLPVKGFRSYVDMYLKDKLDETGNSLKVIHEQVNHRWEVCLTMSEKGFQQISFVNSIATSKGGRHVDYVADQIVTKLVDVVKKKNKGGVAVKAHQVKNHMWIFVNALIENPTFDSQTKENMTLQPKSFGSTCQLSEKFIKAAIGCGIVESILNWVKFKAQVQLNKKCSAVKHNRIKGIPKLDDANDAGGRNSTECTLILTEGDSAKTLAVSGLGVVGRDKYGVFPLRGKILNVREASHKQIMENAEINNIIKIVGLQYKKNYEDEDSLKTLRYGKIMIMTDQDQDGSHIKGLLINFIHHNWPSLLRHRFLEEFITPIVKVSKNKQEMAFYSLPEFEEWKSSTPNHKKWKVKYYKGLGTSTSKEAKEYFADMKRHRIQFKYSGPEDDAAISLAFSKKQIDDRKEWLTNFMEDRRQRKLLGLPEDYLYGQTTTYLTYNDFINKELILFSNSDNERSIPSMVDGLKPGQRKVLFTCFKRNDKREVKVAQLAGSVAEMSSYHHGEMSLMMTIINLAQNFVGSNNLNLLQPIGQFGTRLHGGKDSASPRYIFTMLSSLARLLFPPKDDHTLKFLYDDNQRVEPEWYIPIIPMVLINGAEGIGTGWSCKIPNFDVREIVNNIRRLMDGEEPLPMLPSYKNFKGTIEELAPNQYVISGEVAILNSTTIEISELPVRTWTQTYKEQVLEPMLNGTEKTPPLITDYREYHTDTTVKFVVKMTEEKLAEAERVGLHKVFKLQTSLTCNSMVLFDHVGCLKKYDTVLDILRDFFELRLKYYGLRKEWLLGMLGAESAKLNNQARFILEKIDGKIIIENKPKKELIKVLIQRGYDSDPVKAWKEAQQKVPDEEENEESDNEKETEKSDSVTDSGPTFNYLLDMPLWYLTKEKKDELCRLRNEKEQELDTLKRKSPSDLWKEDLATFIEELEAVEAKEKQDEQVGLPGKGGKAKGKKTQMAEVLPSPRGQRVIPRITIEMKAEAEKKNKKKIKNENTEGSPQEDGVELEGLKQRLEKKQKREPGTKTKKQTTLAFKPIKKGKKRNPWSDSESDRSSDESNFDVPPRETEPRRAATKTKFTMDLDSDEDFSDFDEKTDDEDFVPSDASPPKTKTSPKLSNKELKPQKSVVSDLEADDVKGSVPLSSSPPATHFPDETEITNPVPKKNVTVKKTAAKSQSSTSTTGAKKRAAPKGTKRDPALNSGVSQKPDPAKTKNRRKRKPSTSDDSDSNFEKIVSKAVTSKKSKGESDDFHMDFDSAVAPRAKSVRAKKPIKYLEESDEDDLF

For `CCN(CC)CCCCn1c(N)c(-c2nc3ccccc3[nH]2)c2nc(C#N)c(C#N)nc21`, the inhibition [1] was “Active”, the Activity [2] was 0.43% and the IC50 [3] was 10100 nM. For the same compound, the Activity [4] was 0.35%, the viability at 1 µM [5] was 32.9% and the viability at 0.5 µM [6] was 99.3%. The viability at 0.5 µM [7] was 78.7%, the Activity [8] was 0.1% and the Activity [9] was 0.07%. The Activity [10] was 12.63%, the Activity [11] was 1.19% and the inhibition [12] was “inactive”. The viability at 2 µM [13] was 45.3%, the IC50 [14] was 5370 nM and the Activity [15] was 17.65%. For the same compound, the IC50 [16] was 460 nM, the Activity [17] was 45.05% and the Activity [18] was 1.39%. It also gave a viability at 1 µM [19] of 97.2%, an IC50 [20] of 2640 nM and an IC50 [21] of 1440 nM.

With `CN(C)CCCCn1c(N)c(-c2nc3ccccc3[nH]2)c2nc(C#N)c(C#N)nc21` the inhibition [1] was “Active”, the Activity [2] was 2.28% and the IC50 [3] was 11200 nM. The Activity [4] was 0.46%, the viability at 1 µM [5] was 0.65% and the viability at 0.5 µM [6] was 99.3%. The viability at 0.5 µM [7] was 13.9%, the Activity [8] was 0.05% and the Activity [9] was 0.03%. The Activity [10] was 8.31%, the inhibition [22] was “inactive” and the Activity [11] was 0.39%. For the same compound, the inhibition [12] was “inactive”, the viability at 2 µM [13] was 28.1% and the IC50 [14] was 4160 nM. For the same compound, the Activity [15] was 79.38%, the IC50 [16] was 430 nM and the IC50 [23] was 900 nM. It also gave an IC50 [24] of 16500 nM, an Activity [17] of 90.51% and an Activity [18] of 0.82%. For the same compound, the viability at 1 µM [19] was 98.7%, the inhibition [25] was “Active” and the IC50 [20] was 2560 nM. The Kb [26] was 2.8 ×10⁵ /M and the IC50 [21] was 1430 nM.
